mABHD4 FP: inhibitors of mouse ABHD4 | Q8VD66 | inhibition, % at 8.92 µM | 370,000 compounds, 0.54% hits | purified mABHD4, FP-Rh probe fluorescence polarization;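 active = inhibition exceeding the mean over every tested compound plus 3 SD, cut at about 30% in these data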;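 note: 0% = plate median of compound wells and 100% = S159A mutant with DMSO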
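Material: mouse ABHD4 enzyme, wild type; Benchmarks: S159A mutant high control, sample median low control; Buffer or medium: HEPES pH 7.0, NaCl, Pluronic buffer; Signal: fluorescence polarization; Read-out: percent inhibition of probe binding, normalized to plate controls; Timing: pre-incubation 45 min, probe exposure 60 min, at 25 °C; Dosing: 8.92 µM, single dose.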
SIAE inh: human SIAE inhibition, primary screen | 370,000 compounds, 0.69% hits | SIAE FP-Rh probe binding, fluorescence polarization | inhibition, % at 9.66 µM | Q9HAT2 | AID 1053197;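 active = inhibition above a cutoff: mean of compounds within the control limits plus 3 SD of those, cut at about 17% in these data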;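 note: 0% = plate median of compound wells and 100% = probe without SIAE protein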
PRMT1 inh: PRMT1 (human) inhibition, primary screen | recombinant PRMT1, activity-based probe fluorescence polarization | inhibition, % at 2.79 µM | 370,000 compounds, 1.3% hits | AID 652257;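 active = inhibition above about 21% made by adding two undisclosed values, limit read from the data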
Target sequence (Q99873 whole entry, looked up): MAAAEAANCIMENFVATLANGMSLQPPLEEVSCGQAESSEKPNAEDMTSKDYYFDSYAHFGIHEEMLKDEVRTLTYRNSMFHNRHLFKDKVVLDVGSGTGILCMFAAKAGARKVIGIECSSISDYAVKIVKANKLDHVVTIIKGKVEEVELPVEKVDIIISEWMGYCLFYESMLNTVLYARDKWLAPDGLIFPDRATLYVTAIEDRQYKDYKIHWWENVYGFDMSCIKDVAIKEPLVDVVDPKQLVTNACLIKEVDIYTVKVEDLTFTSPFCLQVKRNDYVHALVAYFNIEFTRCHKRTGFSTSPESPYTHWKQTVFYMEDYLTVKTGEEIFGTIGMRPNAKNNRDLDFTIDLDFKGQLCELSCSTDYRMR
HTRA1 inhibitor: inhibitors of human serine peptidase HTRA1 | recombinant HTRA1, FP-rhodamine activity-based probe, fluorescence polarization | inhibition, % at 5.96 µM | AID 504803 | 340,000 compounds, 0.5% hits | Q92743; in the data active = inhibition above about 36%;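 note: 0% = enzyme with DMSO and 100% = wells lacking enzyme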
TCR CD3 inh: human TCR-CD3 binding inhibition. TAMRA-labeled TCR probe fluorescence, biochemical. inhibition, % at 9.4 µM. AID 651800. 360,000 compounds, 0.37% hits; in the data active = inhibition above about 19%;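 note: recombinant mutant TCR 2C K166C tagged with TAMRA read by polarization; 0% = receptor in buffer alone and 100% = receptor with positive control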
PRMT1 inh conf: confirmation of human PRMT1 inhibitors; AID 687036; inhibition, % at 2.79 µM; 3,300 compounds, 42% hits; shares compounds with PRMT1 inh; recombinant His-PRMT1, activity-based probe fluorescence polarization;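 active = mean inhibition across replicates above the hit cutoff derived for the earlier primary screen, cut at about 22% in these data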
Starred values were filed as active, the others as inactive; . = no result given. A selection: hits, their analogues and other compounds. The true share with any hit is near 2.6%.

SMILES | mABHD4 FP | SIAE inh | PRMT1 inh | HTRA1 inhibitor | TCR CD3 inh | PRMT1 inh conf
COc1cccc(NC(=O)CSC(N)=O)c1 | 2 | 1 | 63* | 3 | 2 | 87*
Cc1ccc2occ(C3NC(C(=O)O)CS3)c(=O)c2c1 (stereo not given) | 3 | -3 | -2 | 4 | 4 | .
O=C(Nc1ccccc1)N1CCc2scc[n+]2-c2ccccc21 | 2 | 2 | 56* | 4 | 0 | 19
O=C(OCC#CCSc1nnc(-c2cccc3ccccc23)o1)c1sccc1Cl | 0 | 3 | -5 | . | . | .
CC(=O)NC1C(=O)N=C(SCC(=O)Nc2c(C)cccc2C)NC1=O (stereo not given) | 10 | -1 | 42* | 6 | -3 | 15
O=C(O)Cc1sc(Nc2ccc(F)cc2)nc1-c1cccs1 | -71 | -51 | 31* | -15 | -54 | 2
Cc1cc(C)c2ccc(=S)[nH]c2n1 | -6 | 6 | 38* | -2 | 3 | 16
CCCCCCOc1ccc(N2C(=O)CC(N3CCC(C(=O)OCC)CC3)C2=O)cc1 (stereo not given) | 4 | 0 | 9 | -4 | -9 | .
O=C(NCc1ccccc1)OCCN1C(=O)CCC12CCC(c1ccc(Cl)cc1)CC2 (stereo not given) | -1 | -6 | 0 | . | . | .
N#Cc1c2c(c(-c3ccco3)[nH]c1=O)CCCC2 | 21 | 8 | 46* | 3 | 5 | 2
O=C(Nc1cccc(N2C(=O)C=CC2=O)c1)c1cccs1 | -15 | -21 | 86* | -68 | 5 | 94*
CCOc1ccc(C(=O)NC2C(=O)N3C(C(=O)O)=C(COC(C)=O)CSC23)cc1OCC (stereo not given) | 9 | -1 | 27* | 3 | 5 | 9
CCc1ccc2c(c1)NC(=O)C2(C)Cc1ccccc1 (stereo not given) | 5 | 1 | 7 | . | -3 | .
Cc1ccccc1CN1CCCCC(NC(=O)c2ccccc2F)C1=O (stereo not given) | 5 | 1 | 4 | . | . | .
O=[N+]([O-])c1ccc(/C=N/Nc2nc(NCc3ccccc3)nc(N3CCOCC3)n2)cc1 | 3 | -3 | -3 | 6 | -1 | .
CCCCCCSc1cc(-c2nc3cnccn3c2NCCCC)ccc1OC | . | . | . | -6 | . | .
CCOC(=O)N(CC)OC(=O)Nc1ccc(Cl)cc1 | -2 | 3 | 6 | -4 | -3 | .
Fc1ccc(-c2n[nH]c(=S)n2/N=C/c2c[nH]c3ccccc23)cc1 | 1 | -1 | 31* | -7 | -2 | 22*
CC1(C(=O)CSc2nc3ccccc3[nH]2)CCC(=O)O1 (stereo not given) | -2 | 4 | 60* | -3 | 0 | 41*
O=C1c2cccnc2-c2ncccc21 | 0 | 1 | 2 | 1 | 3 | .
Cc1cc(NS(=O)(=O)c2ccc(NC(=O)c3ccccc3F)cc2)no1 | -4 | -2 | -4 | 6 | -2 | .
O=C1C=CC(=O)N1c1ccc(O)cc1 | 1 | -16 | 90* | 3 | -5 | 92*
COc1ccc2ccccc2c1/C=N/N1C(=O)CSC1=S | 6 | -1 | 11 | -16 | -5 | .
S=c1[nH]nc(COc2ccccc2)n1/N=C/c1ccc(Br)s1 | -11 | 8 | 26* | -14 | 12 | 12
O=c1c2ccccc2sn1-c1ccc(Cl)cc1Cl | 3 | 2 | 74* | 0 | -2 | 94*
SMILES | mABHD4 FP | SIAE inh | PRMT1 inh | HTRA1 inhibitor | TCR CD3 inh | PRMT1 inh conf
Clc1ccc(-n2nnc(-c3nccs3)n2)cc1Cl | 8 | -9 | 38* | 1 | 1 | 24*
O=C(NCc1nnc(SCC(=O)N2CCCC2)o1)c1ccco1 | -4 | -3 | 3 | 4 | -5 | .
N=c1c2c(-c3ccccc3)c(-c3ccccc3)n(Cc3ccccc3)c2ncn1C1CCOCC1 | 6 | 5 | 1 | . | . | .
CC(=O)OCC1=C(C(=O)O)N2C(=O)C(NC(=O)c3ccc(COc4c(C)cccc4Cl)o3)C2SC1 (stereo not given) | 3 | -12 | 47* | -16 | 2 | 18
CCCC1CCC2(CCCN2CCOC(=O)Nc2cccc(Cl)c2)CC1 (stereo not given) | 7 | 1 | -2 | . | . | .
Cc1c(CCCC(=O)O)sc(N)c1C(=O)c1cccc(C(F)(F)F)c1 | 25 | -1 | 31* | 10 | -7 | 11
COC(=O)[C@]12C[C@H](CC(=O)N3CCCC3)C(=O)N(CCc3ccc(OC)c(OC)c3)C1=C[C@H](C1CCCC1)O[C@@H]2C | 0 | 1 | 1 | . | . | .
COc1ccc(-n2c(SCC#N)nc3c(sc(=S)n3-c3ccccc3)c2=O)c(OC)c1 | 4 | 6 | 8 | -10 | 8 | .
N#CC(C#N)=C1C=CC=CN1/C(=C\c1ccccc1Cl)C(=O)c1ccccc1 | 14 | 5 | 29* | -8 | 6 | 32*
O=[N+]([O-])c1cc(C(F)(F)F)ccc1NCCc1c[nH]c2ccccc12 | -8 | 0 | 2 | 3 | 5 | .
COc1cc2c(cc1NC(=O)CSc1nnc(COc3ccccc3)n1Cc1ccco1)oc1ccccc12 | -5 | 0 | 6 | . | . | .
Cc1nn(CCC(=O)NNC(=O)Nc2ccc(Cl)cc2)c(C)c1[N+](=O)[O-] | 7 | 2 | -4 | . | . | .
COCCCNC(=O)C[C@H]1C[C@@]2(C(=O)OC)C(=C[C@H](C3CCCC3)O[C@@H]2C)N(CCC2=CCCCC2)C1=O | 5 | 7 | 3 | . | . | .
CCc1ccc(N2C(=O)CC(N3CCC(C(=O)OC)CC3)C2=O)cc1 (stereo not given) | 1 | 0 | 44* | -1 | -7 | -3
COC(=O)CC1C(=O)NCCN1C(=O)c1ccc2oc(C(C)C)nc2c1 (stereo not given) | -1 | -5 | 0 | 3 | 7 | .
Cc1ccc(C(=O)n2ccc3ccc(-c4ccc5ccn(Cc6ccccc6)c5c4)cc32)cc1 | -7 | 3 | 1 | . | . | .
Cc1cc(C)c(NC(=S)NCC2CCN(C(C)c3ccccc3)C2)c(C)c1 (stereo not given) | -5 | 7 | 42* | -2 | 6 | 72*
Cc1cc(C)nc(SCCc2ccncc2)n1 | 8 | -6 | 30* | 1 | -6 | 11
COc1ccc(NC(=O)CSc2nnc(-c3ccncc3)o2)c(OC)c1 | 4 | 4 | 0 | 13 | 1 | .
CCOc1ccc(N2C(=O)CC(NCc3ccc(S(N)(=O)=O)cc3)C2=O)cc1 (stereo not given) | 6 | 11 | 5 | -4 | 7 | .
O=C(NC1CCCC1)N1CCC(c2nc3ccc(Cl)cc3[nH]2)CC1 | -4 | 0 | -2 | . | . | .
CCn1c(COc2ccc(C)cc2)nnc1SCC(=O)Nc1ccc(C(=O)OC)cc1 | 1 | -4 | 1 | . | . | .
O=C1/C(=C/c2ccccc2O)SC(=S)N1Cc1cccnc1 | -7 | -10 | 55* | -9 | -1 | 35*
COc1ccc(N2CSC3=C(C#N)C(c4cc(OC)c(OC)cc4OC)CC(=O)N3C2)c(OC)c1 (stereo not given) | 22 | 6 | 39* | 9 | -5 | 63*
Cc1ccccc1C(=O)NNc1ccc(-c2csnn2)cc1 | 2 | -2 | 27* | -5 | -5 | 7

High-throughput results: PubChem, The Scripps Research Institute Molecular Screening Center
